Calls of active or inactive are those of the source. The calls are words filed in the database; no cut-off is given here.
Experiments:
[1] = Cytotoxicity against mouse […] measured by MTT assay; format: toxicity, cell-based, AML12HBV10
In short: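 Cytotoxicity was measured by MTT assay in the stable HBV line AML12HBV10, derived from immortalized mouse hepatocytes (AML12), and CC50 was determined.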

[2] = test system: Hepatitis B virus; assay: Antiviral activity against HBV infected in mouse AML12HBV10 cells assessed as reduction in viral replication incubated for 48 hrs and measured by [alpha-32P]UTP-labeled radio-probe based dot blot hybridization assay; format: functional, organism-based
In short: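 The test used the stable HBV line AML12HBV10, derived from immortalized mouse hepatocytes (AML12). HBV replication was measured by dot blot hybridization and EC50 was determined.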

[3] = Metabolic stability in human liver microsomes assessed as half-life; format: ADME, Microsome; settings: for t1/2: microsomes
[4] = Metabolic stability in mouse liver microsomes assessed as half-life; format: ADME, Microsome; settings: for t1/2: microsomes
[5] = Efflux ratio for apparent permeability across basolateral to apical side to apical to basolateral side in human Caco2 cells; format: ADME, cell-based; settings: Caco-2
[6] = Apparent permeability across basolateral to apical membrane in human Caco-2 cells; format: ADME, cell-based
[7] = Apparent permeability across apical to basolateral membrane in human Caco-2 cells; format: ADME, cell-based
[8] = test system: HepDES19; assay: Antiviral activity against HBV infected in human HepDES19 cells assessed as reduction of capsid associated HBV DNA 2 uM measured by agarose gel electrophoresis-based particle gel assay; format: functional, cell-based
In short: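 HepDES19 cells were kept with tetracycline to block pgRNA transcription (negative control) or without it to induce pgRNA transcription and HBV DNA replication. Compounds (1, 2 or 5 μM) or DMSO were added starting 24 h after tet removal and kept for 6 days.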

[9] = test system: HepDES19; assay: Antiviral activity against HBV infected in human HepDES19 cells assessed reduction of amounts of encapsidated pgRNA 2 uM […] by northern blot hybridization assay; format: functional, cell-based
In short: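 In tet-inducible HepDES19 cells, pgRNA transcription was induced by tetracycline removal; tet-maintained cells were the negative control. Treatment with DMSO or compound at 2 or 5 μM began 24 h after tet removal and lasted 6 days. Encapsidated pgRNA was detected by Northern blot hybridization, with ribosomal RNA as loading control.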

[10] = test system: HepDES19; assay: Antiviral activity against HBV infected in human HepDES19 cells assessed as reduction in levels of intracellular core protein 2 uM measured by Western blot assay; format: functional, cell-based
In short: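 HepDES19 cells kept in tetracycline, then switched to tet-free medium to induce pgRNA transcription and HBV DNA replication; tet-maintained cells serve as negative control. Treatment with compound or DMSO started 24 h after tet removal and continued for 6 days. Intracellular core protein was detected by Western blot with an antibody against the C-terminal 14 residues of core, with β-actin as loading control.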

[11] = Hepatitis B virus, AML12HBV10, 48 h

Which results are given for `O=C(Nc1ccnc(Cl)c1)c1cccc2c1OCCO2`?
CC50 ([1]; aml12hbv10): > 100 µM; EC50 [2, 11]: 4.65 µM

With `CC1(C)Cc2cccc(C(=O)Nc3ccc(F)c(Cl)c3)c2O1` as the compound, how does the CC50 ([1]; aml12hbv10) read?
Its CC50 is over 50 µM.

And the EC50 [2, 11]?
Its EC50 is 1.48 µM.

Which results are given for `N#Cc1ccc(NC(=O)c2cccc3c2OCCO3)cc1Cl`?
CC50 ([1]; aml12hbv10): > 50 µM; EC50 [2, 11]: 3.84 µM

Which CC50 ([1]; aml12hbv10) does the source give for `O=C1CCN(C(=O)Nc2ccc(F)c(C(F)(F)F)c2)[C@@H]2CCCC[C@H]12` here?
Its CC50 is over 20 µM.

And the EC50 [2, 11]?
The EC50 was 0.97 µM.

With `O=C1CCN(C(=O)Nc2ccnc(Cl)n2)[C@@H]2CCCC[C@H]12` as the compound, how does the CC50 ([1]; aml12hbv10) read?
Its CC50 is over 100 µM.

What about the EC50 [2, 11] of the same compound?
The EC50 was over 10 µM.

For `O=C(Nc1ccc(F)c(Cl)c1)c1cccc2c1OCCC2`, which CC50 ([1]; aml12hbv10) is on record?
Its CC50 is over 12.5 µM.

What about the EC50 [2, 11] of the same compound?
Its EC50 is 0.75 µM.

Which CC50 ([1]; aml12hbv10) does the source give for `O=C(Nc1ccc2c(c1)OCO2)c1cccc2c1OCCO2` here?
The CC50 was over 100 µM.

What about the EC50 [2, 11] of the same compound?
Its EC50 is 4.2 µM.

Which results are given for `O=C(Nc1ccc(N2CCOCC2)c(Cl)c1)c1cccc2c1OCCO2`?
CC50 ([1]; aml12hbv10): > 25 µM; EC50 [2, 11]: > 10 µM

For `O=C1CCN(C(=O)Nc2ccc(F)c(Cl)c2)c2ccccc21`, which CC50 ([1]; aml12hbv10) is on record?
Its CC50 is over 12.5 µM.

What about the EC50 [2, 11] of the same compound?
Its EC50 is 1.32 µM.

And the t1/2 [3]?
Its t1/2 is 47.2 min.

What about the t1/2 [4] of the same compound?
The t1/2 was 10 min.

Which CC50 ([1]; aml12hbv10) does the source give for `O=C1CCN(C(=O)Nc2ccc(F)c(Cl)c2)c2ccc(Cl)cc21` here?
The CC50 was over 100 µM.

What about the EC50 [2, 11] of the same compound?
The EC50 was 4.83 µM.

With `O=C1CCN(C(=O)Nc2ccc(F)c(Cl)c2)C2CCCCC12` (stereo in doubt; 60) as the compound, how does the EC50 ([2]; aml12hbv10) read?
Its EC50 is 1.86 µM.

What about the t1/2 [3] of the same compound?
The t1/2 was 48 min.

And the t1/2 [4]?
Its t1/2 is 7 min.

With `O=C1CC2CCC(C1)N2C(=O)Nc1ccc(F)c(Cl)c1` as the compound, how does the CC50 ([1]; aml12hbv10) read?
Its CC50 is over 100 µM.

And the EC50 [2, 11]?
The EC50 was over 10 µM.

With `O=C1CCN(C(=O)Nc2ncc(F)c(Cl)n2)[C@@H]2CCCC[C@H]12` as the compound, how does the CC50 ([1]; aml12hbv10) read?
Its CC50 is over 50 µM.

What about the EC50 [2, 11] of the same compound?
The EC50 was over 10 µM.

Which CC50 ([1]; aml12hbv10) does the source give for `O=C(Nc1ccc(F)c(Cl)c1)n1[nH]c(=O)c2ccccc21` here?
The CC50 was over 100 µM.

What about the EC50 [2, 11] of the same compound?
The EC50 was over 10 µM.

With `C[C@@H](NS(=O)(=O)c1cc2c(c(C(=O)Nc3ccc(F)c(Cl)c3)c1)OCCO2)c1ccncc1` as the compound, how does the EC50 [2, 11] read?
Its EC50 is 13.4 µM.

For `O=C(Nc1ccc(O)c(Cl)c1)c1cccc2c1OCCO2`, which CC50 ([1]; aml12hbv10) is on record?
The CC50 was over 100 µM.

And the EC50 [2, 11]?
The EC50 was 9.83 µM.

With `O=C(Nc1ccc(F)c(Cl)c1)c1cccc2c1OCC2` as the compound, how does the CC50 ([1]; aml12hbv10) read?
Its CC50 is 4.6 µM.

And the EC50 [2, 11]?
Its EC50 is 2.18 µM.

Which results are given for `O=C1CCN(C(=O)Nc2ccc(F)c(Cl)c2)[C@H]2CCCC[C@@H]12` (relative stereo)?
efflux ratio [5]: 0.5; CC50 ([1]; AML12HBV1 cells): > 100 µM; EC50 ([2]; aml12hbv10): 0.71 µM; half-life ([3]; liver microsomes): 56.8 min; Papp B→A [6]: 7.8 ×10⁻⁶ cm/s; Papp A→B [7]: 14.7 ×10⁻⁶ cm/s; half-life ([4]; liver microsomes): 32 min

For `O=C(Nc1ccc2ncsc2c1)c1cccc2c1OCCO2`, which CC50 ([1]; aml12hbv10) is on record?
Its CC50 is over 50 µM.

And the EC50 [2, 11]?
The EC50 was over 10 µM.

Which results are given for `O=C(Nc1ccc(F)c(Cl)c1)C1CCCc2ccccc21` (stereo not drawn)?
CC50 ([1]; aml12hbv10): 25 µM; EC50 [2, 11]: 9.4 µM

With `O=C1CCN(C(=O)Nc2ccc(F)c(Cl)c2)C(c2ccccc2)C1` (stereo not drawn) as the compound, how does the CC50 ([1]; aml12hbv10) read?
The CC50 was over 100 µM.

What about the EC50 [2, 11] of the same compound?
The EC50 was 5.01 µM.

Which results are given for `O=C1CCN(C(=O)Nc2cc(F)c(F)c(F)c2)[C@@H]2CCCC[C@H]12`?
CC50 ([1]; aml12hbv10): > 100 µM; EC50 [2, 11]: 2.41 µM

For `COC(=O)C1=C(C)NC(c2ncc(F)cc2F)=N[C@H]1c1ccc(F)cc1Cl`, which Activity [8] is on record?
The Activity was “Active”.

What about the Activity [9] of the same compound?
Its Activity is “Active”.

What about the Activity [10] of the same compound?
Its Activity is “Active”.

What does the source list for `O=C(Nc1cc(F)c(F)c(F)c1)c1cccc2c1OCCO2`?
CC50 ([1]; aml12hbv10): > 100 µM; EC50 [2, 11]: 0.28 µM

Which CC50 ([1]; aml12hbv10) does the source give for `O=C1CCN(C(=O)Nc2ccc(F)c(C(F)F)c2)[C@@H]2CCCC[C@H]12` here?
The CC50 was over 20 µM.

What about the EC50 [2, 11] of the same compound?
The EC50 was 0.26 µM.

And the t1/2 [3]?
Its t1/2 is 69 min.

And the t1/2 [4]?
Its t1/2 is 35 min.

With `CCC(C)NS(=O)(=O)c1cc2c(c(C(=O)Nc3ccc(F)c(Cl)c3)c1)OCCO2` (stereo not drawn) as the compound, how does the CC50 ([1]; aml12hbv10) read?
The CC50 was over 33.3 µM.

And the EC50 [2, 11]?
Its EC50 is 1.64 µM.

And the t1/2 [3]?
Its t1/2 is 37.4 min.

What about the t1/2 [4] of the same compound?
Its t1/2 is 16.4 min.

With `O=C(NC1CC(F)(F)C1)c1cccc2c1OCCO2` as the compound, how does the CC50 ([1]; aml12hbv10) read?
Its CC50 is over 100 µM.

What about the EC50 [2, 11] of the same compound?
The EC50 was over 10 µM.

Which CC50 ([1]; aml12hbv10) does the source give for `O=C1COc2cccc(C(=O)Nc3ccc(F)c(Cl)c3)c2N1` here?
The CC50 was over 50 µM.

What about the EC50 [2, 11] of the same compound?
Its EC50 is over 10 µM.
